# In ChEMBL document CHEMBL4689842, “EUbOPEN Chemogenomics Library wave 1” (2021):
# System: Fibroblast
# Assay: Multiplex assay against human fibroblast
# Assay type: toxicity, cell-based
# Summary of the method: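 Per cents of healthy-nucleus cells form the tubulin, mitochondrial-mass and membrane-permeability phenotype values. Live cells were stained at seeding with Hoechst33342, BioTracker Green Microtubule Cytoskeleton Dye, MitoTracker Red and Annexin V Alexa Fluor 680. After compound addition they were imaged on a CQ1 microscope at 37°C and 5% CO2, and CellPathfinder machine-learning gating split them into Hoechst high-intensity objects or normal cells, normal cells into healthy, pyknosed or fragmented nuclei, and pyknosed cells into mitotic or apoptotic.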
# [1] = 12 h, 1 µM, compound concentration 1 uM, replicate 1
# [2] = 12 h, 1 µM, compound concentration 1 uM, replicate 2
# [3] = 12 h, 10 µM, compound concentration 10 uM, replicate 1
# [4] = 12 h, 10 µM, compound concentration 10 uM, replicate 2
# [5] = 24 h, 1 µM, compound concentration 1 uM, replicate 1
# [6] = 24 h, 1 µM, compound concentration 1 uM, replicate 2
# [7] = 24 h, 10 µM, compound concentration 10 uM, replicate 1
compound,measurement,setting,value
CCn1c(-c2nonc2N)nc2cnc(Oc3cccc(NC(=O)c4ccc(OCCN5CCOCC5)cc4)c3)cc21 [GSK-269962A],Population Apoptotic (%),[1],50%
same,Population Fragmented Nuclei (%),[1],29%
same,Population Healthy Nuclei (%),[1],36%
same,Population Hoechst High Intensity Objects (%),[1],12%
same,Population Membrane Permeable-Phenotype (%),[1],22%
same,Population Mitochondria Different-Phenotype (%),[1],2%
same,Population Mitotic Cells (%),[1],50%
same,Population Normal (%),[1],87%
same,Population Pyknosed Nuclei (%),[1],33%
same,Population Tubulin-Different-Phenotype (%),[1],46%
same,Total Cell Count,[1],141
same,Population Apoptotic (%),[2],20%
same,Population Fragmented Nuclei (%),[2],20%
same,Population Healthy Nuclei (%),[2],72%
same,Population Hoechst High Intensity Objects (%),[2],2%
same,Population Membrane Permeable-Phenotype (%),[2],14%
same,Population Mitochondria Different-Phenotype (%),[2],16%
same,Population Mitotic Cells (%),[2],80%
same,Population Normal (%),[2],97%
same,Population Pyknosed Nuclei (%),[2],7%
same,Population Tubulin-Different-Phenotype (%),[2],14%
same,Total Cell Count,[2],45
same,Population Apoptotic (%),[3],55%
same,Population Fragmented Nuclei (%),[3],40%
same,Population Healthy Nuclei (%),[3],28%
same,Population Hoechst High Intensity Objects (%),[3],12%
same,Population Membrane Permeable-Phenotype (%),[3],21%
same,Population Mitochondria Different-Phenotype (%),[3],47%
same,Population Mitotic Cells (%),[3],44%
same,Population Normal (%),[3],87%
same,Population Pyknosed Nuclei (%),[3],30%
same,Population Tubulin-Different-Phenotype (%),[3],83%
same,Total Cell Count,[3],216
same,Population Apoptotic (%),[4],31%
same,Population Fragmented Nuclei (%),[4],20%
same,Population Healthy Nuclei (%),[4],57%
same,Population Hoechst High Intensity Objects (%),[4],7%
same,Population Membrane Permeable-Phenotype (%),[4],45%
same,Population Mitochondria Different-Phenotype (%),[4],97%
same,Population Mitotic Cells (%),[4],68%
same,Population Normal (%),[4],92%
same,Population Pyknosed Nuclei (%),[4],22%
same,Population Tubulin-Different-Phenotype (%),[4],100%
same,Total Cell Count,[4],71
same,Population Apoptotic (%),[5],47%
same,Population Fragmented Nuclei (%),[5],21%
same,Population Healthy Nuclei (%),[5],47%
same,Population Hoechst High Intensity Objects (%),[5],14%
same,Population Membrane Permeable-Phenotype (%),[5],19%
same,Population Mitochondria Different-Phenotype (%),[5],9%
same,Population Mitotic Cells (%),[5],52%
same,Population Normal (%),[5],85%
same,Population Pyknosed Nuclei (%),[5],31%
same,Population Tubulin-Different-Phenotype (%),[5],41%
same,Total Cell Count,[5],126
same,Population Apoptotic (%),[6],75%
same,Population Fragmented Nuclei (%),[6],11%
same,Population Healthy Nuclei (%),[6],77%
same,Population Hoechst High Intensity Objects (%),[6],2%
same,Population Membrane Permeable-Phenotype (%),[6],1%
same,Population Mitochondria Different-Phenotype (%),[6],10%
same,Population Mitotic Cells (%),[6],25%
same,Population Normal (%),[6],97%
same,Population Pyknosed Nuclei (%),[6],11%
same,Population Tubulin-Different-Phenotype (%),[6],14%
same,Total Cell Count,[6],59
same,Population Apoptotic (%),[7],57%
same,Population Fragmented Nuclei (%),[7],37%
same,Population Healthy Nuclei (%),[7],42%
